The results in this text go back to article PMC6207383 (International Journal of Nanomedicine, 2018).

Series [1] can be described thus: Tissue distribution study in vivo. Also on record: species or system BALB/c nude mice. The following applies: iv 10 µg DiR per mouse, 2–24 hours. The method in brief:
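Male BALB/c nude mice (4–6 weeks, about 20 g) bore subcutaneous right-back tumours from 2×10^6 HepG2 cells. At about 300 mm3 they were randomised to saline, free DiR or DiR-loaded nanoparticles, given as a single tail-vein injection. Imaging was under isoflurane at 745/820 nm excitation/emission, at 2, 4, 6, 8, 12 and 24 h. At 24 h, excised organs and tumours were imaged and quantified as total radiant efficiency.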

The test system of series [2] is HepG2 cells. Kind of series: CCK-8 cytotoxicity assay in HepG2 cells. Format: cell-based. The following applies: Homo sapiens, HepG2, 48 h. Put shortly: (§1)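 Cells seeded at 5×10^3/well and left overnight at 37°C to attach. They were then exposed for 48 h to graded concentrations of each agent alone or combined at fixed molar ratios (4:1, 2:1, 1:1, 1:2, 1:4). CCK-8 was added for about 2 h and A450 read. Viability = (AE–AB)/(AC–AB)×100%, using untreated and blank wells. HepG2 were grown in DMEM/10% FBS. Spheres were grown in DMEM-F12 with B27, ITS, 20 ng/mL EGF and bFGF, dissociated with Accutase and passed through a 100-µm sieve.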
(Tetrazolium dyes change colour on reduction, which living cells bring about.)

Series [3] relates to HepG2 cells. As to the kind of experiment: Colony formation assay. Format: cell-based, human. The following applies: DOX and ELC 0.01 µM, 24 hours treatment, 8–10 days growth. Put shortly: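 HepG2 cells were maintained in DMEM with 10% FBS and penicillin/streptomycin at 37°C, 5% CO2. They were seeded at 1×10^5 cells/well, left overnight, then exposed 24 h to free or nanoparticle test compounds (each drug at 0.01 µM final). Cells were trypsinized, reseeded at 800 cells/well and grown 8–10 days at 37°C. Colonies were stained with 1% crystal violet for 20 min at room temperature and counted by microscope.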

In series [4] the test system is HepG2 cells. As to the kind of experiment: Tumor sphere formation assay. Format: cell-based, human. The following applies: DOX and ELC 0.15 µM, 7 days. Put shortly:
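Trypsinized HepG2 cells were seeded at 500 cells/well in ultra-low-attachment wells in DMEM/F12 with 1× B27, 1× ITS, 20 ng/mL EGF and 20 ng/mL bFGF, then left overnight. Cells were exposed to free or nanoparticle test compounds (each drug at 0.15 µM final). After 7 days, tumor spheres were counted by microscope.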

For series [5], the system named is HepG2-TS. Kind of series: CCK-8 cytotoxicity assay in HepG2 tumor spheres. Format: cell-based, human. The method in brief: as §1

As for `CCCCCCCCCCCCCCCCCCN1/C(=C/C=C/C=C/C=C/C2=[N+](CCCCCCCCCCCCCCCCCC)c3ccccc3C2(C)C)C(C)(C)c2ccccc21.[I-]` [free DiR], the “DiR signals in real-time in vivo images” value in series [1] is “No obvious DiR signals”.

For `COc1cc2c(cc1OC)CN(CCc1ccc(NC(=O)c3cccc4c(=O)c5cccc(OC)c5[nH]c34)cc1)CC2` [ELC, elacridar], the IC50 (as a rule, the midpoint of a concentration-inhibition curve) came to 9.27 ± 2.61 µM in series [2] and 13.7 ± 4.27 µM in series [5] (Homo sapiens, HepG2, 48 h). For the same compound, the “number of colonies formed” value in series [3] was “reduced the formation of colonies compared with the control”. Further, the tumor sphere formation result in series [4] is listed as “decreased tumor sphere formation compared with that in the control”.

Consider `COc1cccc2c1C(=O)c1c(O)c3c(c(O)c1C2=O)C[C@@](O)(C(=O)CO)C[C@@H]3O[C@H]1C[C@H](N)[C@H](O)[C@H](C)O1` [DOX, doxorubicin], for which the “number of colonies formed” value in series [3] is given as “reduced the formation of colonies compared with the control”. In series [4], the tumor sphere formation result is recorded as “decreased tumor sphere formation compared with that in the control”. In series [5] (HepG2-TS, 48 hours, CCK-8), this compound yielded an IC50 of 0.477 ± 0.0514 µM.
